Reference: article PMC6679720 (Pharmacological research, 2019)
Like-named read-outs stand apart in the source and are kept apart here.

Columns and labels:
[1] = cited from earlier work
Plasma Oxt = type: in vivo, mice; details: for half-life: male, mouse; for time of return of plasma Oxt concentration to baseline / half-life / AUCG / AUCI / Cmax: plasma; for AUCG / AUCI / Cmax: nasal 12 μg, ELISA, mean ± s.e.m.
How it was run: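 Male Oxt KO and wildtype C57BL/6J mice received Oxt (12 µg total) nasally (2 × 6 μl saline pipetted bilaterally on the rhinarium) or i.p. (0.1 ml saline). Blood was drawn through a jugular catheter every 30 min for 2 h and double-centrifuged (6000 rpm, 15 min, 4°C). Plasma plus an equal volume of 0.1% TFA was extracted on C18 Sep-Pak columns and assayed by Oxt ELISA. Cmax, T1/2, AUCG (pg*30 min/sample) and AUCI were calculated.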

[2] = type: in vivo, mice; details: for Cmax in amygdala ECF adjusted for recovery rate: adjusted for recovery rate (4.58%)
How it was run: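 Male Oxt KO and wildtype C57BL/6J mice, housed singly. The day before, mice were anaesthetised with tribromoethanol and fitted with a jugular catheter and two linear microdialysis probes (18 kDa cut-off) in amygdala and hippocampus. Oxt (12 µg total) was given nasally (2 × 6 μl saline on the rhinarium) or i.p. in 0.1 ml saline. Dialysates were taken every 30 min for 2 h, vacuum-dried without heat, stored at -80°C, and measured unextracted by RIA.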

[3] = cited from earlier work; remark: listed apart in the source
[4] = wildtype C57BL/6J male mice, N = 8
[5] = mice and rats, nonhuman primates, humans

In the case of `CC[C@H](C)[C@@H]1NC(=O)[C@H](Cc2ccc(O)cc2)NC(=O)[C@@H](N)CSSC[C@@H](C(=O)N2CCC[C@H]2C(=O)N[C@@H](CC(C)C)C(=O)NCC(N)=O)NC(=O)[C@H](CC(N)=O)NC(=O)[C@H](CCC(N)=O)NC1=O` [Oxt, oxytocin], the “share of the total Oxt that reaches the CNS” value ([1]; intravenous injection) is listed as 2×10^−6, the “share of the total Oxt that reaches the CNS” value ([1]; nasal administration) is listed as 5×10^−6 and the “time of return of plasma Oxt concentration to baseline” value (Plasma Oxt; Oxt KO mice, intraperitoneal injection) is listed as “exceeding 120 minutes”. The “time of return of plasma Oxt concentration to baseline” value (Plasma Oxt; Oxt KO mice, nasal administration) was 90 to 120 min, the half-life (Plasma Oxt; C57BL/6J (wildtype), inhaled or intranasal, 12 ug) was 25.8 ± 6 min and the half-life (Plasma Oxt; C57BL/6J, ip, 12 μg) was 32 ± 9.1 min. It also gave a half-life (Plasma Oxt; Oxt KO, ip, 12 μg) of 34.5 ± 8.9 min, an AUCG (Plasma Oxt; Oxt KO male mice, N = 7) of 7920 ± 1280b pg*30 min/sample and an AUCI (Plasma Oxt; Oxt KO male mice, N = 7) of 6120± 1280 pg*30 min/sample. For the same molecule, the Cmax (Plasma Oxt; Oxt KO male mice, N = 7) was 131 ± 29 pg/sample, the AUCG (Plasma Oxt; [4]) was 23,600 ± 4880a pg*30 min/sample and the AUCI (Plasma Oxt; [4]) was 17,300 ± 5260 pg*30 min/sample. For the same molecule, the Cmax (Plasma Oxt; [4]) was 398± 101 pg/sample, the “time for which Oxt was detected in circulation” value (Plasma Oxt; nasal, Oxt KO mice, spiking in the first 30 minutes) was 90 min and the “time of return of Oxt concentration to baseline” value ([2]; Oxt KO mice, amygdala, intraperitoneal injection) was 60 to 90 min. The “time at which Cmax of Oxt occurred” value ([2]; after nasal administration, current study, 30-min sampling) was 30 to 60 min, the “Cmax in amygdala ECF adjusted for recovery rate” value ([2]; intraperitoneal injection, wildtype mice, amygdala) was 0.91 ± 0.27 ng/mL and the “Cmax in amygdala ECF adjusted for recovery rate” value ([2]; nasal administration, wildtype mice, amygdala) was 4.16 ± 1.00 ng/mL. For the same molecule, the “time of peak concentration in brain ECF and plasma” value ([2]; nasal and intraperitoneal administration, wildtype mice) was 30 to 60 min, the “time for which Oxt remained detectable in amygdala and hippocampus” value ([2]; nasal, Oxt KO mice) was 90 min and the “persistence of the rise of plasma Oxt after nasal application” value ([3]; earlier studies) was 75 to 90 min. The “time of peak of plasma Oxt after nasal application” value ([3]; earlier studies) was 15 to 30 min, the “time of peak of Oxt in circulation after nasal application” value [3, 5] was 15 to 30 min and the “time of return of Oxt in circulation to baseline after nasal application” value [3, 5] was 75 to 90 min. The “time of rise in CSF Oxt after nasal application” value (shortened to “time of rise in CSF Oxt”) ([3]; ref 22, 23, 28) was 15 to 30 min, the “time of rise in CSF Oxt” value ([3]; ref 24) was 75 min and the “time of rise in CSF Oxt” value ([3]; ref 26) was 60 min.
